{"data": "Measurements pooled from the literature", "organism": "Plasmodium falciparum", "observed": "parasite growth", "note": "Protocols differ between the studies behind these lines."}
{"Structure (SMILES)": "COc1cc(/C=C/c2cc(/C=C/c3ccc(O)c(OC)c3)n(-c3cccc([N+](=O)[O-])c3)n2)ccc1O", "strain": "K1", "notes": "drug-resistant strain, blood stage", "measurement": "EC50", "value": "16700 nM"}
{"Structure (SMILES)": "Cc1cc(F)cc(C)c1NC(=N)CC(O)c1cc2c(F)cc(F)cc2c2cc(C(F)(F)F)ccc12 (stereo not shown)", "method": "ELISA", "strain": "3D7", "time": "72 h", "notes": "blood stage", "measurement": "IC50", "value": "11.6 nM"}
{"Structure (SMILES)": "CCCCCCCCNC(C)C(O)c1ccc(SC(C)C)cc1 (stereo not shown)", "strain": "K1", "notes": "drug-resistant strain, blood stage", "measurement": "IC50", "value": "5.1 nM"}
{"Structure (SMILES)": "COc1cc(C=C(C(=O)/C=C/c2ccc(O)c(OC)c2)C(=O)/C=C/c2ccc(O)c(OC)c2)ccc1O", "strain": "K1", "notes": "drug-resistant strain, blood stage", "measurement": "EC50", "value": "18800 nM"}
{"Structure (SMILES)": "N=C(CC(O)c1cc2c(F)cc(F)cc2c2cc(C(F)(F)F)ccc12)Nc1cccc(F)c1 (stereo not shown)", "method": "ELISA", "strain": "3D7 DD2", "notes": "blood stage", "measurement": "IC50", "value": "~2 nM"}
{"Structure (SMILES)": "CO[C@H]1/C=C/O[C@@]2(C)Oc3c(C)c(O)c4c(O)c(c(/C=N/N5CCN(C)CC5)c(O)c4c3C2=O)NC(=O)/C(C)=C\\C=C\\[C@H](C)[C@H](O)[C@@H](C)[C@@H](O)[C@@H](C)[C@H](OC(C)=O)[C@@H]1C", "strain": "DD2", "notes": "drug-resistant strain, blood stage", "measurement": "IC50", "value": "573 nM"}
{"Structure (SMILES)": "CCN1CCN(Cc2ccc(Nc3nc4ccc(Oc5ccnc(NC(=O)C6CCN(C)CC6)c5)cc4n3C)cc2C(F)(F)F)CC1", "method": "flow cytometry", "strain": "DD2", "time": "72 h", "notes": "blood stage", "measurement": "IC50", "value": "55.7 nM"}
{"Structure (SMILES)": "COc1cc(/C=C/C(=O)C(=Cc2cccc(O)c2)C(=O)/C=C/c2ccc(O)c(OC)c2)ccc1O", "strain": "K1", "notes": "drug-resistant strain, blood stage", "measurement": "EC50", "value": "11000 nM"}
{"Structure (SMILES)": "CC(C)(C)CNC(=N)CC(O)c1cc2c(F)cc(F)cc2c2cc(C(F)(F)F)ccc12 (stereo not shown)", "method": "ELISA", "strain": "3D7", "time": "72 h", "notes": "blood stage", "measurement": "IC50", "value": "6020 nM"}
{"Structure (SMILES)": "CC(=O)[C@@]1(O)[C@H](O)C[C@H]2[C@@H]3CCC4=CC(=O)CC[C@]4(C)[C@H]3CC[C@@]21C", "strain": "DD2", "notes": "drug-resistant strain, blood stage", "measurement": "IC50", "value": "617 nM"}
{"Structure (SMILES)": "N=C(CC(O)c1cc2c(F)cc(F)cc2c2cc(C(F)(F)F)ccc12)Nc1ccc(N2CCC(F)(F)CC2)cc1 (stereo not shown)", "method": "ELISA", "strain": "3D7 DD2", "notes": "blood stage", "measurement": "IC50", "value": "~32 nM"}
{"Structure (SMILES)": "COc1cc(/C=C2\\CC/C(=C\\c3ccc(O)c(OC)c3)C2=O)ccc1O", "strain": "K1", "notes": "drug-resistant strain, blood stage", "measurement": "EC50", "value": "1470 nM"}
{"Structure (SMILES)": "N=C(CC(O)c1cc2c(F)cc(F)cc2c2cc(C(F)(F)F)ccc12)Nc1ccc(-c2ccc(F)cc2)cc1 (stereo not shown)", "method": "ELISA", "strain": "3D7 DD2", "notes": "blood stage", "measurement": "IC50", "value": "~5 nM"}
{"Structure (SMILES)": "CCN(CC)CCCC(C)Nc1ccnc2cc(Cl)ccc12 (stereo not shown)", "strain": "DD2", "notes": "drug-resistant strain", "measurement": "IC50", "value": "76.8 nM"}
{"Structure (SMILES)": "N=C(CC(O)c1cc2c(F)cc(F)cc2c2cc(C(F)(F)F)ccc12)N1CCC(F)(F)CC1 (stereo not shown)", "method": "ELISA", "strain": "3D7", "time": "72 h", "notes": "blood stage", "measurement": "IC50", "value": "14.4 nM"}
{"Structure (SMILES)": "C[C@@H]1CC[C@H]2[C@@H](C)C(=O)O[C@@H]3O[C@@]4(C)CC[C@@H]1[C@]32OO4", "method": "SYBR Green", "strain": "3D7", "notes": "blood stage", "measurement": "IC50", "value": "19.5 nM"}
{"Structure (SMILES)": "COc1cc(/C=C/C(=O)C(=Cc2ccc(O)cc2)C(=O)/C=C/c2ccc(O)c(OC)c2)ccc1O", "strain": "K1", "notes": "drug-resistant strain, blood stage", "measurement": "EC50", "value": "13300 nM"}
{"Structure (SMILES)": "N=C(N)N/N=C/c1c(Cl)cccc1Cl", "strain": "DD2", "notes": "drug-resistant strain, blood stage", "measurement": "IC50", "value": "1310 nM"}
{"Structure (SMILES)": "COc1cc(/C=C/C(=O)C(=Cc2ccc([N+](=O)[O-])cc2)C(=O)/C=C/c2ccc(O)c(OC)c2)ccc1O", "strain": "K1", "notes": "drug-resistant strain, blood stage", "measurement": "EC50", "value": "9100 nM"}
